Experimental findings from ChEMBL document CHEMBL1142086, “Flavonoid dimers as bivalent modulators for pentamidine and sodium stiboglucanate resistance in leishmania” (Antimicrob Agents Chemother, 2007) are described below.

Data set [1] has as its system Leishmania donovani. Nature of the data set: Cytotoxicity against wild-type Leishmania donovani LdAG83 by MTS assay. The following applies: AG83. It counts as organism-based. The procedure, abridged:
(§1)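 Promastigotes in Schneider's Drosophila medium (pH 6.9) with 10% heat-inactivated FCS, 4 mM glutamine and gentamicin at 27°C. Seeded at 10^5 cells/well, exposed to a range of modulator concentrations (up to 200 μM) for 72 h at 27°C. MTS/PMS added, 4 h colour development, OD 490 nm. Survival expressed relative to untreated wells; ≥2 independent experiments in triplicate.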

For data set [2], the system named is Leishmania donovani. Kind of data set: Cytotoxicity against SSG-resistant Leishmania donovani Ld39 by MTS assay. It counts as organism-based. The procedure, abridged: as §1
In general terms: Tetrazolium dyes change colour on reduction, which living cells bring about.

The subject of data set [3] is Leishmania enriettii. Nature of the data set: Cytotoxicity against pentamidine-resistant Leishmania enriettii LePentR50 by MTS assay. It counts as organism-based. Summed up: as §1
A short description of data set [4]: Resistance reversal as >50% reduction in pentamidine IC50 in drug-resistant Leishmania enriettii LePentR50 by MTS assay. The class given is functional. Summed up:
(§2)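 Promastigotes seeded at 10^5 cells/well and incubated 72 h at 27°C with serial concentrations of SSG (L. donovani) or pentamidine (L. enriettii LePentR50), each with 6 μM modulator or DMSO solvent control. Survival read by MTS/PMS at 490 nm after 4 h. […] Triplicates per concentration.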

The nature of data set [5]: Resistance reversal as >50% reduction in pentamidine IC50 in wild-type Leishmania enriettii by MTS assay. It counts as functional. Summed up: (§3)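 L. enriettii promastigotes are wild type, LeMDR1−/− (no drug in culture) or LeV160 (maintained in 160 μg/ml vinblastine). Seeded at 10^5 cells/well with graded pentamidine plus 6 μM modulator for 72 h at 27°C. MTS read-out at 490 nm gives the pentamidine IC50. Three independent experiments in triplicate.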

Data set [6] in a line: Resistance reversal as >50% reduction in SSG IC50 in drug-resistant Leishmania donovani Ld39 by MTS assay. It counts as functional. Summed up:
as §2

Data set [7] in a line: Resistance reversal as >50% reduction in SSG IC50 in drug-resistant Leishmania donovani Ld2001 by MTS assay. The class given is functional. The procedure, abridged: as §2
Data set [8] in a line: Resistance reversal as >50% reduction in SSG IC50 in wild-type Leishmania donovani LdAG83 by MTS assay. It counts as functional. The procedure, abridged:
as §2

Data set [9] concerns Leishmania enriettii. Nature of the data set: Increase of pentamidine accumulation in drug-resistant Leishmania enriettii LePentR50 promastigotes at 15 uM after 3 hrs. It counts as functional, organism-based. Summed up: (§4)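 4-day-old LePentR50 promastigotes (2 × 10^8 cells/ml, 1 ml) incubated with 0.84 mM pentamidine plus modulator (0, 15, 30, 60 μM) for 3 h at 27°C in the dark. Cells washed with cold PBS and lysed in 75% acetonitrile by freeze-thaw. Pentamidine quantified by ion-pair C18 HPLC at 265 nm against a standard curve and expressed per mg protein. Triplicates, repeated twice.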

The subject of data set [10] is Leishmania enriettii. Nature of the data set: Increase of pentamidine accumulation in drug-resistant Leishmania enriettii LePentR50 promastigotes at 30 uM after 3 hrs. The class given is functional, organism-based. Summed up: as §4
For data set [11], the system named is Leishmania enriettii. Kind of data set: Increase of pentamidine accumulation in drug-resistant Leishmania enriettii LePentR50 promastigotes at 60 uM after 3 hrs. The class given is functional, organism-based. Summed up:
as §4

For data set [12], the system named is Leishmania enriettii. Nature of the data set: Cytotoxicity against drug-resistant Leishmania enriettii LePentR50 at 60 uM after 3 hrs. It counts as organism-based. The following applies: in vitro.
Data set [13] relates to Leishmania donovani. Kind of data set: Increase of SSG accumulation in drug-resistant Leishmania donovani Ld39 at 30 uM relative to LdAG83 cells. It counts as functional, organism-based. The procedure, abridged: (§5)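 Axenic amastigotes made by shifting 4-day promastigotes into supplemented M199 at 37°C for 24 h. 1 ml (2 × 10^8 cells/ml) incubated with 0.05 mM SSG plus modulator (0, 30, 60 μM) for 3 h at 37°C. After PBS washes, cells digested in nitric acid. Total Sb measured by ICP-MS (m/z 121/123, In internal standard), in nmol/mg protein. Expressed as % of LdAG83; triplicates, two experiments.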

The subject of data set [14] is Leishmania donovani. Nature of the data set: Increase of SSG accumulation in drug-resistant Leishmania donovani Ld2001 at 30 uM relative to LdAG83 cells. The class given is functional, organism-based. Summed up:
as §5

For data set [15], the system named is Leishmania donovani. Nature of the data set: Increase of SSG accumulation in drug-resistant Leishmania donovani Ld39 at 60 uM relative to LdAG83 cells. The class given is functional, organism-based. Summed up:
as §5

Data set [16] has as its system Leishmania donovani. Kind of data set: Increase of SSG accumulation in drug-resistant Leishmania donovani Ld2001 at 60 uM relative to LdAG83 cells. The class given is functional, organism-based. Summed up:
as §5

In data set [17] the test system is Leishmania donovani. Nature of the data set: Cytotoxicity against wild-type Leishmania donovani at 60 uM after 3 hrs. The class given is organism-based. The following applies: in vitro.
Data set [18] in a line: Effect on modulating SSG-resistance of Leishmania donovani Ld39 promastigotes assessed as reversal of resistance at 6 uM after 72 hrs by MTS. It counts as functional. Summed up:
(§6)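 Ld39 or LdAG83 promastigotes seeded at 10^5 cells/well with serial SSG dilutions plus modulator (0, 1, 2, 4, 6 μM) for 72 h at 27°C. SSG concentrations differ between the two strains. Percentage survivors by MTS. Triplicate points, three separate experiments.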

The nature of data set [19]: Effect on modulating drug-resistance of wild type SSG-sensitive Leishmania donovani LdAG83 promastigotes assessed as reversal of resistance at 6 uM after 72 hrs by MTS. The class given is functional. Summed up:
as §6

The nature of data set [20]: Effect on modulating pentamidine-resistance of Leishmania enriettii LePentR50 assessed as decrease in survival after 72 hrs by MTS. The class given is functional. Summed up: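 LePentR50 promastigotes seeded at 10^5 cells/well, exposed 72 h at 27°C to graded modulator alone or with 60 μg/ml pentamidine. MTS survival as percentage of untreated. […] Triplicates, three repeats.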

A short description of data set [21]: Toxicity against pentamidine-resistance Leishmania enriettii LePentR50 upto 6 uM.
The nature of data set [22]: Resistance reversal as >50% reduction in pentamidine IC50 in Leishmania enriettii LeMDR1-/- by MTS assay. The class given is functional. Summed up:
as §3

A short description of data set [23]: Resistance reversal as >50% reduction in pentamidine IC50 in Leishmania enriettii LeV160 overexpressing LeMDR1 by MTS assay. It counts as functional. Summed up: as §3

Molecules are shown by their SMILES. The source made the active and inactive calls. Unless noted, the calls are words filed in the database; no cut-off is given here. Some results are limits rather than exact numbers.

Usually IC50 stands for the concentration that inhibits the measured activity by half. Lower therefore signals greater potency in that assay. In the case of `O=c1cc(-c2ccc(OCCOCCOCCOCCOCCOCCOCCOCCOCCOCCOCCOCCOCCOc3ccc(-c4cc(=O)c5c(O)cc(O)cc5o4)cc3)cc2)oc2cc(O)cc(O)c12`, the IC50 was 50 µM in the data set with Leishmania donovani [1] and 60 µM in the data set with Leishmania donovani [2].
Turning to `O=c1cc(-c2ccc(OCCOCCOCCO)cc2)oc2cc(O)cc(O)c12`, the IC50 with Leishmania enriettii [3], in the data set with Leishmania donovani [1] and with Leishmania donovani [2] was above 200 µM each time.
In the case of `O=c1cc(-c2ccc(OCCOCCOCCOCCOCCOCCOCCOCCOCCOCCOc3ccc(-c4cc(=O)c5c(O)cc(O)cc5o4)cc3)cc2)oc2cc(O)cc(O)c12`, the IC50 with Leishmania donovani [1] and with Leishmania donovani [2] was above 200 µM each time.
On to `O=c1cc(-c2ccc(OCCOCCOCCOCCOCCOc3ccc(-c4cc(=O)c5c(O)cc(O)cc5o4)cc3)cc2)oc2cc(O)cc(O)c12`, for which the half-inhibitory concentration (IC50) stood at 70 µM in the data set on Leishmania enriettii [3], 30 µM with Leishmania donovani [1] and 42 µM in the data set on Leishmania donovani [2].
For `O=c1cc(-c2ccc(OCCOc3ccc(-c4cc(=O)c5c(O)cc(O)cc5o4)cc3)cc2)oc2cc(O)cc(O)c12`, the half-maximal inhibitory concentration (IC50) with Leishmania donovani [1] is 95 µM.
In the case of `O=c1cc(-c2ccc(OCCOCCOCCOCCOCCOCCOc3ccc(-c4cc(=O)c5c(O)cc(O)cc5o4)cc3)cc2)oc2cc(O)cc(O)c12`, the figures for the IC50 in the data set with Leishmania enriettii [3], in the data set on Leishmania donovani [1] and in the data set with Leishmania donovani [2] were 40 µM, 11 µM and 13 µM, respectively.
`O=c1cc(-c2ccc(O)cc2)oc2cc(O)cc(O)c12` [APIGENIN]: the IC50 in the data set on Leishmania enriettii [3] worked out at 55 µM; in the data set with Leishmania donovani [1], 32 µM; in the data set on Leishmania donovani [2], 43 µM.
Consider `O=c1cc(-c2ccc(OCCOCCOCCOCCOCCOCCOCCOCCOCCOc3ccc(-c4cc(=O)c5c(O)cc(O)cc5o4)cc3)cc2)oc2cc(O)cc(O)c12`, for which the results for the IC50 in the data set on Leishmania donovani [1] and in the data set on Leishmania donovani [2] were 10 µM and 14 µM, respectively.
The term EC50 denotes the concentration needed to bring the measured effect to its halfway point. As to `O=c1cc(-c2ccc(OCCOCCOCCOCCOc3ccc(-c4cc(=O)c5c(O)cc(O)cc5o4)cc3)cc2)oc2cc(O)cc(O)c12`, the Resistance reversal entry in data set [4], in data set [5], in data set [6], in data set [7], in data set [22] and in [23] was “Active” each time. The Resistance reversal entry in data set [8] and in data set [19] was “inactive” each time. Besides, the IC50 in the data set with Leishmania enriettii [3] was above 200 µM; with Leishmania donovani [1], 7 µM; in the data set with Leishmania donovani [2], 10 µM. In addition, the Drug uptake in the data set on Leishmania enriettii [9] was 2.95 µM; in the data set with Leishmania enriettii [10], 4.69 µM; in the data set with Leishmania enriettii [11] it was 26.6 µM; in the data set with Leishmania donovani [13], 74%; with Leishmania donovani [14] it was 83%; with Leishmania donovani [15], 90%. Besides, the Drug uptake in the data set with Leishmania donovani [16] came to 69%. The Activity result with Leishmania enriettii [12] and with Leishmania donovani [17] was “Not Active” throughout. In addition, in data set [18], the Resistance reversal result was “Dose-dependent effect”. Moreover, the EC50 in data set [20] turned out to be 0.94 µM. Moreover, the Toxicity entry in [21] was “Not Toxic”.
For `O=c1cc(-c2ccc(OCCOCCOCCOCCOCCOCCOCCOCCOc3ccc(-c4cc(=O)c5c(O)cc(O)cc5o4)cc3)cc2)oc2cc(O)cc(O)c12`, the IC50 was found to be 12 µM in the data set with Leishmania donovani [1] and 14 µM with Leishmania donovani [2].
Turning to `O=c1cc(-c2ccc(OCCOCCOCCOc3ccc(-c4cc(=O)c5c(O)cc(O)cc5o4)cc3)cc2)oc2cc(O)cc(O)c12`, the Resistance reversal entry in data set [4], in data set [6], in data set [7], in data set [22] and in data set [23] was “Active” throughout. Besides, the Resistance reversal result in data set [8] was “inactive”. Also, the 50% inhibitory concentration (IC50) was found to be 8 µM in the data set on Leishmania donovani [1] and 11 µM in the data set with Leishmania donovani [2]. Further, in data set [18], the Resistance reversal result is “Dose-dependent effect”. For the same molecule, in [20], the half-maximal effective concentration (EC50) is 1.85 µM.
